Screening results deposited in PubChem by Broad Institute.
CDK5 inh: CDK5/p35 (human) kinase inhibition; Q00535+Q15078; Recombinant CDK5/p35, ADP-Glo luminescence, 60 min; inhibition, % at 10 µM; 330,000 compounds, 0.01% hits;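 active = highest replicate inhibition of at least 50% and at least 75% of replicates reaching 50%; inconclusive = only one of the two criteria met; inactive = both criteria failed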;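 also: plate controls were DMSO neutral control for no effect and GW8510 at 10 µM for full effect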
Target sequence (Q00535 whole entry, looked up): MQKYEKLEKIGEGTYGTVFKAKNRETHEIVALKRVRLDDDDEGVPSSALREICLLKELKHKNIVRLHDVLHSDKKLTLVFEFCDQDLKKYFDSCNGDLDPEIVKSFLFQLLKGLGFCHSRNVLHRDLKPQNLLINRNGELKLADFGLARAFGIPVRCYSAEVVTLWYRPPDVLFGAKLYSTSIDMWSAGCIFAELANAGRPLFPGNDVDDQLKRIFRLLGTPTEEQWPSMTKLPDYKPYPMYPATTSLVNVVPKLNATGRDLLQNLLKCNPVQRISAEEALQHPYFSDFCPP
Target sequence (Q15078 whole entry, looked up): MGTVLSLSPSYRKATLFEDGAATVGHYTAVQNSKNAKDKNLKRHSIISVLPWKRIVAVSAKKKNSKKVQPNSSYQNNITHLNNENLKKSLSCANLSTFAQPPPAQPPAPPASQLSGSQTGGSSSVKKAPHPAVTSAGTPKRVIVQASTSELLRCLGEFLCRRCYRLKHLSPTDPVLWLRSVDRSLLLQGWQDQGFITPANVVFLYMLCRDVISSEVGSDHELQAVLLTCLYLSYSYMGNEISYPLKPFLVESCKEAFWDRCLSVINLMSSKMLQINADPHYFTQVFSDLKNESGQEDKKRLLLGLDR
Env fusion inh: inhibitors of HIV Env-mediated cell fusion. inhibition, % at 12.3 µM. 360,000 compounds, 1.1% hits. HeLa-JRFL Env/CEM21 cell fusion, luciferase;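 active = mean replicate inhibition score of at least 50 and every replicate individually at or above 50; inconclusive = only one of the two criteria met; inactive = mean below 50 and not all replicates reaching 50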;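 also: 0% = plate neutral controls and 100% = maraviroc near 300 nM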
Cneo AK release: causes C. neoformans cell lysis; lysis activity, % at 15 µM; 360,000 compounds, 0.2% hits; adenylate kinase release luminescence, 4 h; normalised: neutral wells 0, clomiphene wells 100;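 active = mean lysis activity across replicates of at least 80%, whatever share of replicates individually reach that level; inactive = mean lysis activity below 80%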
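Schedule: static 4 h at 37 °C with compound, 1 h detection; system: C. neoformans cells; benchmarks: Clomiphene as positive control; buffer or medium: fresh YPD medium; measure: luminescence rise reflecting yeast cell lysis; measured by: luminescent adenylate kinase detection reagent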
dFosB activator: activators of mouse delta FosB homodimer. purified delta FosB, TAMRA-CDK5 oligo fluorescence polarization; percent of positive-control signal above neutral wells. activation, % at 25 µM. 340,000 compounds, 0.99% hits;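 active = mean activation above about 17%, with every replicate also reaching it, limit read from the data, passing the limit was not always enough; inconclusive = only one of the two conditions met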
INS-1E GSIS act: GLuc luminescence reporter in INS-1E cells, primary screen for activators of glucose-dependent secretion of insulin; INS-1E GLuc reporter insulin secretion, 2-3 h; activation, % at 16.6 µM; 370,000 compounds, 0.61% hits;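 active = lowest replicate activation of at least 40%, so every replicate reaches that level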;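 also: 0% = median of neutral control wells and 100% = median of IBMX positive control wells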
PAX8 inh HTS: PAX8 transcriptional activity inhibition | 360,000 compounds, 1.2% hits | inhibition, % at 12.6 µM | RMG-I TPO-luciferase reporter, SteadyGlo, 24 h | AID 652154;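 active = mean replicate inhibition at least 60% with every replicate also reaching 60%; inconclusive = only one of the two criteria is met; inactive = mean below 60% and not all replicates reaching 60%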;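 also: luciferase light reporting Pax8 driven TPO promoter activity; plate controls were median of neutral control wells for no effect and mitoxantrone controls for full effect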
* = called active by the depositor; ? = inconclusive; / = no result given; [ ] = another dose, or the depositor's remark. Only some compounds are listed: those with a hit (about 2.9% of all), similar ones and a draw of the others.

SMILES | CDK5 inh | Env fusion inh | Cneo AK release | dFosB activator | INS-1E GSIS act | PAX8 inh HTS
CCNC(=O)C[C@H]1CC[C@H]2[C@@H](COC[C@H](O)CN2Cc2ccc(Cl)c(Cl)c2)O1 | / | / | -5 | / | -7 | 18
C/C=C/c1ccc([C@@H]2[C@H]3CN(C(=O)Nc4ccc(OC)cc4)CCCCN3[C@H]2CO)cc1 | / | / | 114* | / | -14 | -17
Cc1ccc(-c2ccc(C3[C@@H]4CN(Cc5cccc(F)c5)C[C@H]3N4)cc2)cc1 (some centres not stated) | / | / | / | / | 997* | -5
Cc1cccc(-c2ccc([C@H]3[C@H](CO)N4CCCCN(S(=O)(=O)c5ccccc5C)C[C@@H]34)cc2)c1 | / | / | 0 | / | -10 | 86*
CN(C)CCCNC(=O)C[C@@H]1C=C[C@H](NS(=O)(=O)c2ccccc2)[C@@H](CO)O1 | / | 6[16.7 µM] | 38 | / | 13 | -4
O=C(Nc1ccc(F)cc1)N1CCCCN2[C@H](CO)[C@H](c3ccc(-c4ccccc4F)cc3)[C@H]2C1 | / | / | 4 | / | / | 64*
C[C@@H]1CN([C@H](C)CO)C(=O)c2cc(NS(=O)(=O)c3ccc(Cl)cc3)ccc2O[C@@H](C)CCCCO[C@@H]1CN(C)S(=O)(=O)c1ccc(F)cc1 | / | -38[16.7 µM] | 1 | / | 8 | 23
CN1c2ccc(-c3ccc(C#N)cc3)cc2[C@@H]2[C@@H](CCN2C(=O)Cc2ccccn2)[C@@H]1CO | / | / | -16 | / | 8 | -11
CC(=O)Nc1cc(C(=O)O)ccc1S(=O)(=O)c1ccc(C)cc1 | -1 | -3 | -2 | 7 | / | /
C[C@H]1CN([C@@H](C)CO)C(=O)c2cc(NC(=O)Cn3cnnn3)ccc2O[C@@H]1CN(C)C(=O)NC1CCCCC1 | / | / | 0 | / | 5 | /
COc1ccccc1C#Cc1ccc2c(c1)O[C@@H](CN(C)C(C)=O)[C@@H](C)CN([C@@H](C)CO)S2(=O)=O | / | 4[16.7 µM] | 2 | / | -26 | /
O=C(C[C@H]1CC[C@@H]2[C@H](COC[C@@H](O)CN2C(=O)Nc2ccc(Cl)cc2)O1)NCC1CC1 | / | / | -4 | / | -26 | -26
C=CCn1c(=N)n(CC(=O)c2cccc([N+](=O)[O-])c2)c2ccccc21 | 0 | -1 | / | 6 | 3 | -18
CCN(CC)c1ccc(/C=N/NC(=O)Cc2nnc(NC(=O)Nc3ccccc3)s2)cc1 | 0 | 2 | / | 25* | 13 | -20
O=C(CCN1C(=O)/C(=C/c2ccccc2Cl)SC1=S)Nc1cccnc1 | 1 | 8 | 7 | 0 | 11 | -21
Cc1cccc(-n2c(O)c(C=NCc3ccccn3)c3ccccc3c2=O)c1 | 2 | 10 | / | 0 | 23 | 26
Cc1ccc(CNC(=O)c2ccc3c(=O)c(O)c(-c4ccc(C)cc4)[nH]c3c2)cc1 | 0 | 57* | -3 | 0 | -10 | 70*
CN1[C@@H]2c3ccc(-c4cccnc4)c(=O)n3C[C@@H]2[C@@H](CO)[C@@H]1C(=O)N1CCc2ccccc2C1 | / | / | 113* | / | 3 | 1
CCC(C)(C)c1ccc(Oc2ccc(N)cc2)cc1 | -1 | 60* | 1 | -12 | 3 | ?
O=C(NCC1CCCO1)C(c1ccncc1)N(Cc1cccs1)C(=O)Cn1nnc(-c2ccc(F)cc2)n1 (configuration not stated) | -1 | -13 | / | -7 | -4 | 24
C[C@@H]1CN([C@H](C)CO)C(=O)c2cccc(NC(=O)Nc3ccc(F)cc3)c2O[C@H]1CN(C)C(=O)NC1CCCCC1 | / | -14[16.7 µM] | -5 | / | -2 | -2
C[C@@]12C(=O)N(Cc3ccccc3)CC(=O)N1[C@H]1c3ccccc3OC[C@@H]1[C@@H]2c1ccccc1 | 0 | 104* | -1 | -6 | / | -2
Cc1cccc(N2CCN(C(=O)c3[nH]c(C(F)(F)F)nc3-c3ccccc3)CC2)c1C | / | 38 | 0 | / | / | 77*
O=C(Nc1nc(-c2ccc(Cl)cc2)cs1)c1cccnc1 | 0 | 3 | -1 | ? | / | -13
O=C(N/N=C/c1cccn1-c1ccc(O)cc1)c1cccc2ccccc12 | 2 | 14 | 1 | 22* | -5 | 8
SMILES | CDK5 inh | Env fusion inh | Cneo AK release | dFosB activator | INS-1E GSIS act | PAX8 inh HTS
COc1cc(/C=N/NC(=S)NCc2ccccc2)ccc1OCC#N | -1 | 14 | / | 0 | 117* | 10
C[C@@H]1CN([C@H](C)CO)C(=O)c2cc(NC(=O)Nc3ccc(F)cc3)ccc2O[C@@H]1CN(C)S(C)(=O)=O | / | 1[16.7 µM] | 2 | / | -8 | 2
COc1ccc(C(=O)N/N=C(\c2ccccc2)c2ccccn2)cc1 | 1 | 43 | -4 | -24 | / | 57
C=C[C@@H]1c2cc(C)ccc2N(S(=O)(=O)c2ccc(C)cc2)[C@H](c2ccccc2C(F)(F)F)C1(C#N)C#N | -1 | 56* | 1 | -3 | -2 | 29
O=C(O)c1cc(NC(=O)c2ccc([N+](=O)[O-])cc2)cc(NC(=O)c2ccc([N+](=O)[O-])cc2)c1 | 0 | 17 | -3 | 2 | -6 | -10
Cc1c(-c2ccccc2)nc2ccccc2c1C(=O)O | -1 | / | 1 | -6 | -9 | /
CC(=O)Nc1nnc(SCC(=O)NCc2ccc3c(c2)OCO3)s1 | 0 | / | 0 | 10 | 7 | /
CN(C)c1nc(OCCOC(=O)COc2ccc(Cl)cc2Cl)nc(N(C)C)n1 | 1 | -73 | 0 | -8 | / | -7
COc1ccc(NC(=O)Nc2ccc3c(c2)C(=O)N([C@H](C)CO)C[C@@H](C)[C@H](CN(C)Cc2ccc(C(F)(F)F)cc2)OCCCC[C@H](C)O3)cc1 | / | 35[16.7 µM] | -2 | / | -30 | 81*
COc1cccc(S(=O)(=O)Nc2ccc3c(c2)[C@H]2C[C@@H](CC(=O)NCc4ccc(Cl)cc4)O[C@H](CO)[C@H]2O3)c1 | / | 36[16.7 µM] | -1 | / | -17 | 63*
C[C@@H]1CN([C@H](C)CO)C(=O)Cc2cc(NS(=O)(=O)c3cn(C)cn3)ccc2O[C@@H]1CN(C)S(=O)(=O)c1cccs1 | / | 4[16.7 µM] | -3 | / | 48 | -9
O=C(Nc1ccc(C(F)(F)F)cc1)c1ccc(NC(=O)C2CCCO2)cc1 (configuration not stated) | -2 | / | -1 | 17* | / | /
